Rows were chosen to be rich in hits. Some 1.2% of all compounds tested hit in one or more screens of this group.
CHO-K1 Ca PAM – nonselective calcium activators in parental CHO-K1 cells, primary screen, counter-screen for M1 PAM project, cell-based, Fluo-8 calcium fluorescence, full deck, 1536-well; ATP EC20; 0% at ATP EC20, 100% at ATP max; activation, % at 3 µM; AID 602247, 2012; actives 0.02% (n = 360,000);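 active = activation above the run cutoff, the mean activation of all test compounds plus 3 SD, cut at about 40% in these data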;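 also: peak over basal fluorescence ratio in a 140 s read after ATP addition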
zfTRPN1 agonist – zebrafish TRPN1 channel agonists, primary screen, cell-based, HEK293, calcium fluorescence; activation, % at 3 µM; transient receptor potential cation channel N1 (TRPN1/NompC), Danio rerio; HEK293 zebrafish TRPN1-YFP, Fluo-8 calcium fluorescence; 100% = response to 87 µM carbachol; actives 0.18% (n = 220,000);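 active = activation above its plate's cutoff, the mean activation of test wells on that plate plus 3 SD, cut at about 19% in these data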;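 also: 0% = DMSO alone and 100% = 87 µM carbachol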
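Material: zebrafish TRPN1-YFP in HEK293 cells; Doses: single test compound dose, 3 µM nominal, 0.3% DMSO; Timing: dye loading 1 h at 37 °C, then 30 min room temperature; Technique: intracellular calcium fluorescence with Fluo-8; Benchmarks: high carbachol 87 µM, low DMSO alone.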
CHO-K1 Ca antag – nonselective inhibitor or artifact in parental CHO-K1 cells; actives 0.6% (n = 360,000); ATP-induced calcium, Fluo-8 fluorescence; inhibition, % at 3 µM;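 active = inhibition above a per-plate cutoff, the plate's mean sample inhibition plus 3 SD, cut at about 24% in these data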;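 also: 0% = DMSO plus EC80 ATP and 100% = DMSO alone without ATP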
CHO-K1 Ca ag – counter-screen for M1 agonists: effect in parental CHO-K1 cells. Fluo-8 calcium fluorescence; scaled to maximal ATP response, vehicle zero. activation, % at 3 µM. actives 0.48% (n = 360,000). AID 602248, 2012; in the data active = activation above about 15%;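 also: untransfected CHO-K1 host cells lacking M1 receptor as counterscreen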
TRPML3 agonist – human TRPML3 channel agonists, primary screen, cell-based, HEK293 TRPML3-YFP, Fluo-8 calcium fluorescence, 3 µM; 100% = the carbachol control signal; activation, % at 3 µM; Mucolipin-3 (Homo sapiens), Q8TDD5; AID 1448, 2008; actives 0.29% (n = 220,000);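 active = activation above its plate's cutoff, the mean activation of the plate's test wells plus 3 SD, cut at about 12% in these data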;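 also: 0% = DMSO only wells and 100% = carbachol wells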
Target sequence (Q8TDD5 whole entry, looked up): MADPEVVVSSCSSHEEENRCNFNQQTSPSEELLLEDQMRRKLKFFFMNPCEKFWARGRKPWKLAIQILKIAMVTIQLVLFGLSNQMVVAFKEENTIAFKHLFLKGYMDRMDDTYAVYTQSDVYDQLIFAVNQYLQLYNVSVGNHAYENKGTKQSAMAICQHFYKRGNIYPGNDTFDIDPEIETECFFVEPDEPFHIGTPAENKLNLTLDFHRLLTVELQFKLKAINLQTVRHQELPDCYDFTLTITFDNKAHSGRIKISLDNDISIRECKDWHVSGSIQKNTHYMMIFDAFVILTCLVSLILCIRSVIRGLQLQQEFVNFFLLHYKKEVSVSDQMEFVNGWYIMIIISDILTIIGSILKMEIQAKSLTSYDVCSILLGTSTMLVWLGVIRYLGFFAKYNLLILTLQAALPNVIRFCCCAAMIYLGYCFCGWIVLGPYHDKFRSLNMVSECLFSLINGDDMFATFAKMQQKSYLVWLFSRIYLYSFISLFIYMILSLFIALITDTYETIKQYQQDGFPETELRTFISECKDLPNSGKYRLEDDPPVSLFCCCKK
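Material: HEK293 cells stably carrying human TRPML3-YFP; compound dosing: single dose, 3 µM final nominal compound, 0.3% DMSO final; incubation: 1-h 37 °C dye load, 5-s basal, 120-s post-compound reads; technique: Fluo-8 intracellular calcium fluorescence, excitation 470-495 nm, emission 515-575 nm; read-out basis: percent activation from peak-to-basal fluorescence ratio, scaled between DMSO and carbachol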
Starred values were filed as active, the others as inactive; . = not tested or not shown.

SMILES	CHO-K1 Ca PAM	zfTRPN1 agonist	CHO-K1 Ca antag	CHO-K1 Ca ag	TRPML3 agonist
O=C(Nc1nc2ccccc2[nH]1)NC1CCCCC1	-1.6	.	11.3	23.4*	.
O=C(/C(=C/O)N=Nc1ccccc1)c1ccncc1	-2.4	-2.0	-6.6	23.2*	0.9
N#Cc1cccc2cccc(S(=O)(=O)N3CCOCC3)c12	-12.1	.	26.1*	4.4	.
CSc1ccc(S(=O)(=O)Nc2ccc3c(c2)NC(=O)CC3)cc1	2.1	1.5	14.2	16.2*	1.7
Cc1cc(/C=C2\NC(=S)N(C)C2=O)ccc1N1CCCC1	-17.6	31.8*	60.0*	75.7*	12.1*
CC(C)C[C@@H]1COc2cccc(N3CCSCC3)c2S(=O)(=O)N1	8.0	.	-7.1	1.0	.
S=C(Nc1ccc(Cl)c(Cl)c1)NC1CCN(Cc2ccccc2)CC1	13.9	7.1	23.9*	12.1	4.2
CCc1ccc(NC(=O)NCCN2CCN(c3ccc(OC)cc3)CC2)cc1	12.0	.	0.8	15.4*	.
CC1(C(=O)NCc2ccccc2)CCC(=O)N1C1CC1 (centres undefined)	18.8	.	2.2	0.9	.
O=C(c1ccccc1)c1ccc(OCC(O)CNCc2ccc(F)cc2)cc1 (centres undefined)	7.5	.	2.1	7.4	.
COc1ccccc1-c1cnc(C(O)c2ccc(F)c(F)c2)[nH]1 (centres undefined)	28.9	.	-12.2	1.5	.
COc1ccc(-c2coc3c(C(=O)NCc4ccc(OC)c(OC)c4)cccc23)c(C)c1	1.4	.	22.8	12.7	.
Cc1ccc(C(O)c2ncc(-c3cccc4ccccc34)[nH]2)c(C)c1 (centres undefined)	11.6	.	-7.4	1.5	.
COc1ccc(Cl)cc1Cn1c(C)c(C(=O)NCc2ccccc2C(F)(F)F)sc1=O	-8.7	.	3.5	-0.3	.
Cc1cc(C(=O)CSc2nc3ccccc3[nH]2)c(C)n1CC1CCCO1 (centres undefined)	-17.5	11.9	57.7*	19.6*	4.8
COc1ccc(Cl)cc1Cn1c(C)c(C(=O)NCc2cccc(C(F)(F)F)c2)sc1=O	2.3	.	24.5*	-0.2	.
CCCc1ccc(OCC(=O)Nc2cc(S(=O)(=O)CC)ccc2O)cc1	5.9	0.8	-5.9	16.1*	3.9
O=C(O)CC(Cc1ccccc1)c1ccc2c(c1)OCO2 (centres undefined)	-9.6	0.8	32.7*	-0.2	0.1
CCOC(=O)CSc1cc(C)nc2ccc(OC)cc12	-19.1	-0.9	24.2*	-0.2	1.5
CC(=NNc1nc2ccccc2o1)c1ncccn1	-2.6	.	30.9*	2.6	.
C=CCN(c1ccccc1)S(=O)(=O)c1ccc(Cl)c(C(=O)OCC(=O)c2[nH]c(C)c(C(C)=O)c2C)c1	-8.8	-1.9	29.0*	4.5	0.6
COc1cc(-c2c(CCO)sc3ccccc23)cc(OC)c1OC	9.2	.	-10.7	1.0	.
Cc1cccn2c(=S)[nH]nc12	-13.3	.	26.3*	0.3	.
COc1cc(OC)cc(C2=Cc3ccc(OC)cc3C(CC(C)=O)N2c2ccc(-c3cccs3)cc2)c1 (centres undefined)	6.8	.	-4.0	9.7	.
CCOc1cc(N(CC)CC)ccc1/C=C(/C#N)c1nc2ccccc2[nH]1	-7.8	7.0	21.3	19.3*	3.0
SMILES	CHO-K1 Ca PAM	zfTRPN1 agonist	CHO-K1 Ca antag	CHO-K1 Ca ag	TRPML3 agonist
Cc1cccc(NC(=O)COc2cccc3c2CCNC3=O)c1	11.2	.	-11.2	1.6	.
CCN(C(=O)c1ccc(NC(=O)C2CCCCC2C(=O)O)cc1)c1ccccc1 (centres undefined)	13.0	.	-4.7	-0.3	.
O=[N+]([O-])c1ccc(N2CCN(Cc3ccccc3)CC2)c2c1no[n+]2[O-]	7.3	.	10.5	19.0*	.
O=C(NNC(=O)c1cc(S(=O)(=O)N2CCOCC2)ccc1Cl)c1ccc(F)cc1	-0.6	.	-13.6	0.5	.
COc1ccc(C(=O)Nc2ccc(S(=O)(=O)N3CCOCC3)cc2)cc1	-8.1	.	5.0	2.0	.
O=C(O)CN1C(=O)c2cccc(Oc3ccc(Cl)cc3)c2C1=O	-5.4	-0.2	29.5*	-0.6	0.1
O=C(Cc1ccc(S(=O)(=O)N2CCCC2)s1)N1CCN(c2ccccc2)CC1	17.6	-1.6	-10.1	1.9	1.4
O=C(O)CC(c1ccccc1)c1ccc2c(c1)OCO2 (centres undefined)	-5.5	.	11.6	0.2	.
CCCCNC(=O)c1ccc2nc(CC)c(N(C)Cc3cccs3)n2c1	-9.4	.	-1.3	3.2	.
Cc1cccc(OCC(=O)Nc2ccc3c(c2)OCCO3)c1	12.9	-0.8	-0.9	1.6	-0.5
COc1ccc(NS(=O)(=O)c2ccc(-c3coc(C)n3)cc2)cc1OC	-29.1	.	49.8*	19.7*	.
COc1ccc(C(CNC(=O)c2ccc(Cl)c(S(=O)(=O)N3CCCC3)c2)N2CCCC2)cc1 (centres undefined)	6.7	.	-11.9	0.2	.
S=C(NCCNC(=S)Nc1ccccc1Cl)Nc1ccccc1Cl	-3.8	.	-9.5	15.9*	.
O=C(Nc1nnc(SCc2ccccc2)s1)C1=COCCO1	-16.6	.	-0.8	1.9	.
CCOC(=O)CC1CCCCN1C(=O)c1cc(COc2cccc3cnccc23)on1 (centres undefined)	-29.1	.	44.9*	19.7*	.
CC(/C=N/NC(=O)Cn1cnc2ccccc21)=C\c1ccccc1	-9.1	-1.2	27.3*	0.4	-0.3
S=C(NCCCc1ccccc1)Nc1ccccc1Cl	-8.4	145.0*	19.8	15.3*	1.8
CC1(C)CC(=O)C2=C(C1)OC1=C(C(=O)CC(C)(C)C1)C2c1ccccc1Cl	-7.6	.	-0.4	-0.2	.
CC(C)Cc1ccc(C(C)C(=O)Nc2cccnc2)cc1 (centres undefined)	6.8	.	4.7	15.6*	.
CCC(C(=O)OCC(=O)c1c(N)n(CC(C)C)c(=O)n(C)c1=O)c1ccccc1 (centres undefined)	-2.3	.	2.1	3.3	.
CCCCN1C(=O)C(CC(=O)NCCN2CCOCC2)CC(C(=O)N(C)C)=C1C (centres undefined)	16.7	.	-19.2	0.8	.
CC1(c2ccc(OC(F)F)cc2)NC(=O)N(CC(=O)Nc2ccc(OC(F)F)cc2)C1=O (centres undefined)	8.3	.	27.6*	32.9*	.
COc1ccc(C(=O)Cn2c(N3CCCCC3)nc3c2c(=O)n(C)c(=O)n3C)cc1OC	15.4	.	1.8	18.4*	.
CC1(C(=O)NCc2cccc3ccccc23)CCN1C(=O)Cc1ccc(-c2ccccc2)cc1 (centres undefined)	10.1	.	1.3	6.7	.
CC(=O)Oc1c(C)cc(Cl)cc1C(=O)Nc1ccc([N+](=O)[O-])cc1Cl	4.3	26.1*	22.6	13.0	8.5

High-throughput results: PubChem BioAssay, The Scripps Research Institute Molecular Screening Center
